Experimental data published in ChEMBL document CHEMBL1156222, “Tetrahydropyridine derivatives with inhibitory activity on the production of proinflammatory cytokines: part 2” (Bioorg Med Chem Lett, 2010).

Assays:
[1] = tested on: Blood; assay: Antiinflammatory activity in human whole blood assessed as inhibition of LPS-induced TNFalpha production at 10 uM after 6 hrs; type: functional
In short: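 Human whole blood was stimulated with LPS, and inhibition of TNFα production was measured at a single test concentration of 10 μM. Values are mean and S.D. of three to four determinations.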

[2] = tested on: Blood; assay: Antiinflammatory activity in human whole blood assessed as inhibition of LPS-induced TNFalpha production after 6 hrs; type: functional, tissue-based
In short: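 Human whole blood was stimulated with LPS, and TNFα production was measured. % inhibition was plotted against log test concentration, and IC50 came from a least-squares linear regression. 95% confidence intervals were calculated by Fieller's theorem. Values are mean and S.D. of three to four determinations.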

[3] = tested on: Mus musculus; assay: Antiinflammatory activity in po dosed mouse assessed as inhibition of LPS-induced TNFalpha production administered 30 mins before LPS challenge measured after 1 hr by ELISA; type: functional; details: read-out: ID50 (the source's name)
In short: (§1)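 LPS-induced TNFα production was measured in mice, with N = 5. Activity is reported either as ID50 or as % inhibition at a single 20 mg/kg dose.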

[4] = species on record: Mus musculus; assay: Selectivity ratio of compound ID50 to 4-(2-(4-fluorophenyl)-4-(1,2,3,6-tetrahydropyridin-4-yl)-1H-pyrrol-3-yl)pyridine ID50 for antiinflammatory activity in mouse; type: functional
[5] = tested on: Mus musculus; assay: Antiinflammatory activity in mouse assessed as inhibition of LPS-induced TNFalpha production at 20 mg/kg, po administered 30 mins before LPS challenge measured after 1 hr by ELISA; type: functional; in short: as §1

Row | SMILES | inhibition at 10 µM [1] | IC50 [2] | ED50 [3] | Ratio [4] | inhibition in vivo at 20 mg/kg [5]
1 | CN1CCC(c2c[nH]c(-c3ccc(F)cc3)c2-c2ccncc2)=CC1Cc1ccccc1 (configuration not stated) | 30.8% | – | – | – | –
2 | CCCN1CCC(c2c[nH]c(-c3ccc(F)cc3)c2-c2ccncc2)=CC1C (configuration not stated) | – | 440 nM | 2.79 mg/kg | – | –
3 | CC(C)(C)N1CC=C(c2c[nH]c(-c3ccc(F)cc3)c2-c2ccncc2)CC1 | – | > 10000 nM | – | – | –
4 | CC(C)N1CC=C(c2c[nH]c(-c3ccc(F)cc3)c2-c2ccncc2)CC1 | – | 980 nM | 6.18 mg/kg | – | –
5 | CCN1CCC(c2c[nH]c(-c3ccc(F)cc3)c2-c2ccncc2)=CC1C (configuration not stated) | – | 1610 nM | 5.28 mg/kg | – | –
6 | CN1C(C)(C)C=C(c2c[nH]c(-c3ccc(F)cc3)c2-c2ccncc2)CC1(C)C | – | 8440 nM | 7.27 mg/kg | – | –
7 | CC1C=C(c2c[nH]c(-c3ccc(F)cc3)c2-c2ccncc2)CCN1 (configuration not stated) | – | 710 nM | 2.29 mg/kg | – | –
8 | CN1CC=C(c2c[nH]c(-c3ccc(F)cc3)c2-c2ccncc2)CC1 | – | 3960 nM | 2.89 mg/kg | >2 | –
9 | CCN1CC=C(c2c[nH]c(-c3ccc(F)cc3)c2-c2ccncc2)CC1 | – | 1210 nM | 6.67 mg/kg | – | –
10 | CCCN1CC=C(c2c[nH]c(-c3ccc(F)cc3)c2-c2ccncc2)CC1 | – | 520 nM | 6.75 mg/kg | – | –
11 | CC1CC(c2c[nH]c(-c3ccc(F)cc3)c2-c2ccncc2)=CCN1C (configuration not stated) | – | 1280 nM | 2.73 mg/kg | – | –
12 | CCCCCCCCN1CC=C(c2c[nH]c(-c3ccc(F)cc3)c2-c2ccncc2)CC1 | – | 1380 nM | – | – | 45%
13 | CC1C=C(c2c[nH]c(-c3ccc(F)cc3)c2-c2ccncc2)CCN1C (configuration not stated) | – | 630 nM | 1.42 mg/kg | – | –
14 | Fc1ccc(-c2[nH]cc(C3=CCN(Cc4ccccc4)CC3)c2-c2ccncc2)cc1 | – | > 30000 nM | – | – | –
15 | C=CCC1C=C(c2c[nH]c(-c3ccc(F)cc3)c2-c2ccncc2)CCN1C (configuration not stated) | 48.7% | – | – | – | –
